Results published in PubChem BioAssay.
Calls of active or inactive are those of the source.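 Rule for the calls, unless noted: active = viability at or below 10% of carrier control in both of two separate runs; inconclusive = viability at or below 10% in only one of the two runs; inactive = the rest.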

Key:
[1] = Her2 expression decrease, cell viability multiplex – SKBR3 breast tumor cells, AlphaScreen, ATP viability, primary screen (AID 461;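 active = Her2 level under about 52% in both replicate screens, with viability over 70% of control, limit read from the data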;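 for Her2 level: lower value means less Her2 protein in the cells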;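 for viability: percent of carrier control wells set as 100% viability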); settings: SKBR3 Her2 protein level, 18-24 h, measured here: SKBR3 viability, ATP luminescence, at 10 µM
[2] = target: Receptor tyrosine-protein kinase erbB-2 (Homo sapiens) (UniProt P04626); test: as above; settings: 18-24 h, at 10 µM, stronger effect = lower value
Receptor tyrosine-protein kinase erbB-2 (Homo sapiens), sequence (P04626 whole entry, looked up): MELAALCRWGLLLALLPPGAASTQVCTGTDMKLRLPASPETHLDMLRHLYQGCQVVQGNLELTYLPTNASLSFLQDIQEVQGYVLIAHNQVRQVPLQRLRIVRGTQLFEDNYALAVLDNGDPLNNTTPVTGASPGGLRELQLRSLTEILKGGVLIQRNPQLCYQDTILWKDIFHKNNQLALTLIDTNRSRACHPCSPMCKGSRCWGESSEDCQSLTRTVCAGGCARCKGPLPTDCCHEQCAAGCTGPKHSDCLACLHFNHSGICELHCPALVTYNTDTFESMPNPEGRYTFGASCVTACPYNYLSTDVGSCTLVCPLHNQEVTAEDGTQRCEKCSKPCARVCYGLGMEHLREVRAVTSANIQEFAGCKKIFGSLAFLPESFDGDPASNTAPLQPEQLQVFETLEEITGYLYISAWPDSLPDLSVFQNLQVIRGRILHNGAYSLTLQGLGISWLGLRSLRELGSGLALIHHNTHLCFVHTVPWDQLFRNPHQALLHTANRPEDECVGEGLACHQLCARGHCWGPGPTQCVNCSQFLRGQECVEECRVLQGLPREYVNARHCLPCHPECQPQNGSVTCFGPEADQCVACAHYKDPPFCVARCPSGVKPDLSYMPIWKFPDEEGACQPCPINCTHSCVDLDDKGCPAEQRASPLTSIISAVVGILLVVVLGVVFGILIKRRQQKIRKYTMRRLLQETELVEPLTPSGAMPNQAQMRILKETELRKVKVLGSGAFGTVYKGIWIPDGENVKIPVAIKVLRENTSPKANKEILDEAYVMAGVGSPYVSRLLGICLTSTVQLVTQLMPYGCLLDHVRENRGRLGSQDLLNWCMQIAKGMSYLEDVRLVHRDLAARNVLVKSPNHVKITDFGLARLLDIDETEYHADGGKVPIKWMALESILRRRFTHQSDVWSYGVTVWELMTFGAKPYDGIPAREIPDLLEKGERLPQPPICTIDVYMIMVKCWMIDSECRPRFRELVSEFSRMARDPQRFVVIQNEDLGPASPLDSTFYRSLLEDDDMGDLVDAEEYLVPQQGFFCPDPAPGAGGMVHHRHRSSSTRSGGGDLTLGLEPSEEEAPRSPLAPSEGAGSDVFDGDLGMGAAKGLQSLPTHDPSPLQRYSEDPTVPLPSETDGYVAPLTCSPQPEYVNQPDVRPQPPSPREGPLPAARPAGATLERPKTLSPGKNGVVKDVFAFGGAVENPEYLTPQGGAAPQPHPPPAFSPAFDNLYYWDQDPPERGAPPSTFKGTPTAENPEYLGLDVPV

[3] = reduced viability of SK-BR-3 breast cancer cells – cell-based, 24 h, human, pilot screen (AID 572); settings: SK-BR-3 viability, CellTiter-Glo luminescence, at 10 µM, stronger effect = lower value;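 note: compound exposure lasted between 18 and 24 h rather than exactly 24 h; 100% = carrier-treated control wells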
[4] = HUVEC growth inhibition – cell-based, human, primary screen (AID 575;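 active = viability at or below 30% in both replicate assays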;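 note: 100% = median of untreated cell wells with 0.1% DMSO on each plate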); settings: HUVEC proliferation, CellTiter-Glo luminescence, 72 h; at 10 µM; stronger effect = lower value
In short: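 Test system – primary HUVEC, no more than 12 passages · Dosing – one dose, 10 µM final, 0.1% DMSO · Times – 72 h treatment at 37 °C · Measured by – ATP-based CellTiter-Glo luminescent read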

[5] = H69AR cell proliferation blockers – human, duplicate replicates, primary screen (AID 580;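 active = viability at or under a set limit in both replicates, limit being median viability minus 3 SD, cut at about 48% in these data, passing the limit was not always enough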;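 note: 100% = mean luminescence of untreated wells and 0% = no signal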); settings: H69AR lung tumor cells viability, ATP luminescence, 72 h; at 10 µM; stronger effect = lower value
[6] = MRP1 drug-resistance reversers in H69AR cells – cell-based, doxorubicin co-treatment, pilot screen (AID 601;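 active = viability loss from added drug above about 55%, and viability with drug at most 40%, in both replicates, limit read from the data, passing the limit was not always enough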); settings: CellTiter-Glo, 72 h, at 10 µM; for differential viability (reversal): stronger effect = higher value
[7] = yeast transport mutant growth inhibition pilot in 384-well plates, post-Golgi transport modulator project (AID 636; in the data active = inhibition above about 31%); settings: absorbance 615 nm, about 18 h, stronger effect = higher value
[8] = growth suppression of yeast trafficking mutant, preliminary HTS, modulators of trafficking downstream of Golgi apparatus project, 1536-format plate, OD 615 nm (AID 637; in the data active = inhibition above about 30%); settings: yeast transport mutant growth, absorbance 615 nm, 18 h; stronger effect = higher value
[9] = H69AR cells + 2 uM doxorubicin, measured here: viability with 2 uM doxorubicin, stronger effect = lower value
[10] = H69AR cells, compound alone cytotoxicity

COc1ccc(C2C(C(=O)c3sc(C)nc3C)=C(O)C(=O)N2CCN2CCOCC2)cc1 (stereo not given)
viability [1]: 99% | Her2 level [2]: 92.5% (inactive) | viability [3]: 99% (inactive) | viability [4]: 111% (inactive) | viability [5]: 102% (inactive) | differential viability (reversal) ([6]; H69AR cells + 2 uM doxorubicin): 5.41% (inactive) | viability [6, 9]: 96.3% | viability [6, 10]: 102% | inhibition [7]: 0% (inactive) | inhibition [8]: -4.19% (inactive)

CCOC(=O)N1CCN(C(=O)c2n[nH]c(=O)c3ccccc23)CC1
viability [1]: 85% | Her2 level [2]: 101% (inactive) | viability [3]: 85% (inactive) | viability [4]: 95.1% (inactive) | viability [5]: 91.6% (inactive) | differential viability (reversal) ([6]; H69AR cells + 2 uM doxorubicin): 1.86% (inactive) | viability [6, 9]: 89.8% | viability [6, 10]: 91.6% | inhibition [7]: -1.6% (inactive) | inhibition [8]: 19% (inactive)

CCC(=O)Nc1c2c(nn1-c1ccccc1C)CSC2
viability [1]: 86.5% | Her2 level [2]: 89.5% (inactive) | viability [3]: 86.5% (inactive) | viability [4]: 104% (inactive) | viability [5]: 102% (inactive) | differential viability (reversal) ([6]; H69AR cells + 2 uM doxorubicin): 12.8% (inactive) | viability [6, 9]: 89.4% | viability [6, 10]: 102% | inhibition [7]: -4.42% (inactive) | inhibition [8]: -3.65% (inactive)

CCOC(=O)N1CCN(C(=O)c2csc3c2CCCCC3)CC1
viability [1]: 93.5% | Her2 level [2]: 112% (inactive) | viability [3]: 93.5% (inactive) | viability [4]: 94.9% (inactive) | viability [5]: 90.8% (inactive) | differential viability (reversal) ([6]; H69AR cells + 2 uM doxorubicin): -1.73% (inactive) | viability [6, 9]: 92.5% | viability [6, 10]: 90.8% | inhibition [7]: 0.51% (inactive) | inhibition [8]: -13.7% (inactive)

O=C(NCCCCNC(=O)c1cccnc1)c1cccnc1
viability [1]: 95% | Her2 level [2]: 83% (inactive) | viability [3]: 95% (inactive) | viability [4]: 94.5% (inactive) | viability [5]: 105% (inactive) | differential viability (reversal) ([6]; H69AR cells + 2 uM doxorubicin): 3.5% (inactive) | viability [6, 9]: 102% | viability [6, 10]: 105% | inhibition [7]: -0.52% (inactive) | inhibition [8]: 34.9% (active)

CC1=CC=CC2=NC(=O)CC(C)(C(=O)N(CC(=O)NC(C)C)C3CCCC3)N12 (stereo not given)
viability [1]: 101% | Her2 level [2]: 100% (inactive) | viability [3]: 101% (inactive) | viability [4]: 96.5% (inactive) | viability [5]: 94% (inactive) | differential viability (reversal) ([6]; H69AR cells + 2 uM doxorubicin): -6.48% (inactive) | viability [6, 9]: 100% | viability [6, 10]: 94% | inhibition [7]: -4% (inactive) | inhibition [8]: 0.16% (inactive)

NS(=O)(=O)c1ccc(NCc2c(F)cccc2Cl)cc1
viability [1]: 100% | Her2 level [2]: 95.5% (inactive) | viability [3]: 100% (inactive) | viability [4]: 102% (inactive) | viability [5]: 82.9% (inactive) | differential viability (reversal) ([6]; H69AR cells + 2 uM doxorubicin): 6.38% (inactive) | viability [6, 9]: 76.5% | viability [6, 10]: 82.9% | inhibition [7]: -3.82% (inactive) | inhibition [8]: 7.54% (inactive)

CCNC(=O)N(C)c1nncnc1C(=O)NC
viability [1]: 85% | Her2 level [2]: 88% (inactive) | viability [3]: 85% (inactive) | viability [4]: 89.8% (inactive) | viability [5]: 95.8% (inactive) | differential viability (reversal) ([6]; H69AR cells + 2 uM doxorubicin): 6.2% (inactive) | viability [6, 9]: 89.6% | viability [6, 10]: 95.8% | inhibition [7]: -3.6% (inactive) | inhibition [8]: 5.57% (inactive)

Cc1ccc(C(C)n2cc(C(=O)NCCN3CCN(C)CC3)nn2)cc1 (stereo not given)
viability [1]: 106% | Her2 level [2]: 94% (inactive) | viability [3]: 106% (inactive) | viability [4]: 93.5% (inactive) | viability [5]: 86.1% (inactive) | differential viability (reversal) ([6]; H69AR cells + 2 uM doxorubicin): -5% (inactive) | viability [6, 9]: 91.1% | viability [6, 10]: 86.1% | inhibition [7]: -2.21% (inactive) | inhibition [8]: -6.19% (inactive)

O=C(CSc1nc2ncccc2[nH]1)Nc1ccc2c(c1)OCCO2
viability [1]: 108% | Her2 level [2]: 118% (inactive) | viability [3]: 108% (inactive) | viability [4]: 85.6% (inactive) | viability [5]: 82% (inactive) | differential viability (reversal) ([6]; H69AR cells + 2 uM doxorubicin): -0.395% (inactive) | viability [6, 9]: 82.4% | viability [6, 10]: 82% | inhibition [7]: -2.86% (inactive) | inhibition [8]: -0.82% (inactive)

Cn1c2c(c(=O)n(C)c1=O)C(CC(=O)Nc1ccccc1)C(=O)N2 (stereo not given)
viability [1]: 106% | Her2 level [2]: 78.5% (inactive) | viability [3]: 106% (inactive) | viability [4]: 106% (inactive) | viability [5]: 108% (inactive) | differential viability (reversal) ([6]; H69AR cells + 2 uM doxorubicin): 21.8% (inactive) | viability [6, 9]: 86.4% | viability [6, 10]: 108% | inhibition [7]: -2.97% (inactive) | inhibition [8]: 8.57% (inactive)

CNC(=O)c1ccc(N(Cc2ccccc2C)S(C)(=O)=O)cc1
viability [1]: 98% | Her2 level [2]: 102% (inactive) | viability [3]: 98% (inactive) | viability [4]: 102% (inactive) | viability [5]: 93.6% (inactive) | differential viability (reversal) ([6]; H69AR cells + 2 uM doxorubicin): 0.93% (inactive) | viability [6, 9]: 92.7% | viability [6, 10]: 93.6% | inhibition [7]: -3.87% (inactive) | inhibition [8]: -2.95% (inactive)

COc1ccc2c(c1)C(C)=CC(C)(C)N2C(=O)C(C)N1C(=O)c2ccccc2C1=O (stereo not given)
viability [1]: 109% | Her2 level [2]: 104% (inactive) | viability [3]: 109% (inactive) | viability [4]: 81.6% (inactive) | viability [5]: 85.7% (inactive) | differential viability (reversal) ([6]; H69AR cells + 2 uM doxorubicin): -1.3% (inactive) | viability [6, 9]: 87% | viability [6, 10]: 85.7% | inhibition [7]: -5.71% (inactive) | inhibition [8]: -3.33% (inactive)

O=C(Nc1cccnc1)c1ccc2c(c1)C(=O)N(Cc1cccnc1)C2=O
viability [1]: 96.5% | Her2 level [2]: 99.5% (inactive) | viability [3]: 96.5% (inactive) | viability [4]: 103% (inactive) | viability [5]: 102% (inactive) | differential viability (reversal) ([6]; H69AR cells + 2 uM doxorubicin): 7.77% (inactive) | viability [6, 9]: 94.7% | viability [6, 10]: 102% | inhibition [7]: -2.93% (inactive) | inhibition [8]: -1.64% (inactive)

O=S(=O)(NC1CCCC1)c1ccc(S(=O)(=O)N2CCc3ccccc32)cc1
viability [1]: 99.5% | Her2 level [2]: 94.5% (inactive) | viability [3]: 99.5% (inactive) | viability [4]: 66.1% (inactive) | viability [5]: 71.5% (inactive) | differential viability (reversal) ([6]; H69AR cells + 2 uM doxorubicin): 1.97% (inactive) | viability [6, 9]: 69.6% | viability [6, 10]: 71.5% | inhibition [7]: -4.94% (inactive) | inhibition [8]: -12.4% (inactive)

O=C(Nc1ccc2c(c1)nc1n2CCSC1)c1ccccc1
viability [1]: 97% | Her2 level [2]: 114% (inactive) | viability [3]: 97% (inactive) | viability [4]: 108% (inactive) | viability [5]: 92.7% (inactive) | differential viability (reversal) ([6]; H69AR cells + 2 uM doxorubicin): 15.9% (inactive) | viability [6, 9]: 76.8% | viability [6, 10]: 92.7% | inhibition [7]: -0.26% (inactive) | inhibition [8]: -6% (inactive)
